Experimental data from BindingDB's records for doi:10.1021/jm00346a020 (1982).

Target: T1, Dihydrofolate reductase (Gallus gallus, UniProt P00378)
T1 sequence (P00378 whole entry): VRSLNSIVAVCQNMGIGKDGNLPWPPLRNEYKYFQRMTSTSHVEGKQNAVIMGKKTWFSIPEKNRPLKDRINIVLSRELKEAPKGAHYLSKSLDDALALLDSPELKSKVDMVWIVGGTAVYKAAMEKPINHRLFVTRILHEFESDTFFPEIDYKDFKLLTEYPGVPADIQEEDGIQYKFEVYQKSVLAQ
Assay: Inhibitory activity against chicken dihydrofolate reductase at pH 7.2.

| SMILES | Ki |
| --- | --- |
| CN(C)c1ccc(Cc2cnc(N)nc2N)cc1 | 97.7 µM |
| CCCCOCc1cccc(Cc2cnc(N)nc2N)c1 | 6.76 µM |
| Nc1ncc(Cc2ccc([N+](=O)[O-])cc2)c(N)n1 | 42.7 µM |
| Nc1ncc(Cc2ccc(OC(F)(F)F)cc2)c(N)n1 | 55 µM |
| COc1ccc(Cc2cnc(N)nc2N)cc1C(F)(F)F | 10.2 µM |
| CC(=O)Nc1ccc(Cc2cnc(N)nc2N)cc1 | 55 µM |
| COCCOc1c(OC)cc(Cc2cnc(N)nc2N)cc1OC [5-[3,5-Dimethoxy-4-(2-methoxy-ethoxy)-benzyl]-pyrimidine-2,4-diamine] | 229 µM |

Further lines, results first:

| Ki | SMILES |
| --- | --- |
| 19.5 µM | Nc1ncc(Cc2ccccc2)c(N)n1 |
| 19.1 µM | Cc1cccc(Cc2cnc(N)nc2N)c1 |
| 9.77 µM | Nc1ncc(Cc2cccc(Cl)c2)c(N)n1 |
| 20 µM | Nc1ncc(Cc2cccc(F)c2)c(N)n1 |
| 16.2 µM | Nc1ncc(Cc2ccc(F)cc2)c(N)n1 |
| 16.2 µM | Nc1ncc(Cc2cccc(I)c2)c(N)n1 |
| 34.7 µM | COc1ccc(Cc2cnc(N)nc2N)cc1OC [Diaveridine] |

Target: T2, Dihydrofolate reductase (Bos taurus, UniProt P00376)
T2 sequence (P00376 whole entry): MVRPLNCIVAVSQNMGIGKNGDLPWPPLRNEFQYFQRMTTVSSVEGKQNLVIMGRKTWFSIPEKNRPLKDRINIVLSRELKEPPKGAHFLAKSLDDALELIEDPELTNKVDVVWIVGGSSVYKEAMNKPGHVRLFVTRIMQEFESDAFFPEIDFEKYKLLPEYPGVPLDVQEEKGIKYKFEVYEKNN
Assay: Inhibitory activity against bovine liver dihydrofolate reductase at pH 7.2.

| SMILES | Ki |
| --- | --- |
| CN(C)c1ccc(Cc2cnc(N)nc2N)cc1 | 6.17 µM |
| Nc1ncc(Cc2ccc([N+](=O)[O-])cc2)c(N)n1 | 3.72 µM |
| CC(=O)Nc1ccc(Cc2cnc(N)nc2N)cc1[N+](=O)[O-] | 2.82 µM |
| Nc1ncc(Cc2cccc(C(F)(F)F)c2)c(N)n1 | 1.66 µM |

The remaining lines, values ahead:

| Ki | SMILES |
| --- | --- |
| 5.37 µM | Cc1ccc(Cc2cnc(N)nc2N)cc1 |
| 3.8 µM | Nc1ncc(Cc2ccc(Br)cc2)c(N)n1 |
| 1.59 µM | Nc1ncc(Cc2cccc(Cl)c2)c(N)n1 |
| 4.47 µM | COc1ccc(Cc2cnc(N)nc2N)cc1 [5-(4-Methoxy-benzyl)-pyrimidine-2,4-diamine] |
| 2.51 µM | Nc1ncc(Cc2ccc(Cl)cc2)c(N)n1 |
| 3.09 µM | Nc1ncc(Cc2ccc(F)cc2)c(N)n1 |
| 1.55 µM | Nc1ncc(Cc2cccc(Br)c2)c(N)n1 |
| 2.19 µM | COc1ccc(Cc2cnc(N)nc2N)cc1OC [Diaveridine] |
| 25.7 µM | Nc1ncc(Cc2ccc(O)c(O)c2)c(N)n1 |
| 11 µM | Nc1ccc(Cc2cnc(N)nc2N)cc1 |

Target: T2, Dihydrofolate reductase
Assay: Inhibitory activity against bovine liver Dihydrofolate reductase at pH 7.2.
Method in brief: (§1)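 DHFR from chicken liver and from bovine liver, each assayed at pH 7.2 by the group's earlier-reported inhibition procedure. Potency is expressed as an apparent inhibition constant, reported as log(1/Ki app).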

| Ki | SMILES |
| --- | --- |
| 2.63 µM | COCCOc1cccc(Cc2cnc(N)nc2N)c1 |
| 407 µM | Nc1ncc(Cc2cc(O)cc(O)c2)c(N)n1 |
| 5.37 µM | NC(=O)COc1cccc(Cc2cnc(N)nc2N)c1 |
| 6.76 µM | COCCOc1ccc(Cc2cnc(N)nc2N)cc1OCCOC |
| 4.9 µM | COCCOc1ccc(Cc2cnc(N)nc2N)cc1 |
| 3.55 µM | CCCCCCCOc1ccc(Cc2cnc(N)nc2N)cc1 [5-(4-Heptyloxy-benzyl)-pyrimidine-2,4-diamine] |
| 2.82 µM | CCCCCCOc1ccc(Cc2cnc(N)nc2N)cc1 |

Target: T1, Dihydrofolate reductase
Assay: Inhibitory activity against chicken Dihydrofolate reductase at pH 7.2.
Method in brief: as §1

| Ki | SMILES |
| --- | --- |
| 14.8 µM | COCCOc1cccc(Cc2cnc(N)nc2N)c1 |
